Measured values as given in ChEMBL document CHEMBL1125789, “Synthesis and selective class III antiarrhythmic activity of novel N-heteroaralkyl-substituted 1-(aryloxy)-2-propanolamine and related propylamine derivatives” (J Med Chem, 1991).

How the values were obtained:
[1] = tested on: Canis familiaris; test: Ventricular effective refractory period by the compound in open chest anesthetized dog, after iv administration at a dose of 10.0 mg/kg.; assay type: functional, Canis lupus familiaris, Heart
[2] = tested on: Canis familiaris; test: Atrial effective refractory period by the compound in open chest anesthetized dog, after iv administration at a dose of 5.0 mg/kg.; assay type: functional, Canis lupus familiaris, Cardiac atrium; parameters: unit not given here
Method in brief: (§1)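 Open-chest mongrel dogs under sodium pentobarbital anesthesia (30 mg/kg iv plus 5 mg/kg per h), paced at basic cycle length 300 ms. Atrial effective refractory period was determined by electrical stimulation before and after iv or intraduodenal compound and reported as change from control.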

[3] = tested on: Canis familiaris; test: Mean arterial pressure by the compound in open chest anesthetized dog, after iv administration at a dose of 2.5 mg/kg.; assay type: functional, Canis lupus familiaris, Artery
Method in brief: (§2)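 Hemodynamics (heart rate, mean arterial pressure) recorded in pentobarbital-anesthetized (30 mg/kg iv, 5 mg/kg per h maintenance) open-chest mongrel dogs during the refractoriness study at BCL 300 ms. Readings were taken before and after iv or intraduodenal compound and expressed as change from control.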

[4] = tested on: Canis familiaris; test: Ventricular conduction time by the compound in open chest anesthetized dog, after iv administration at a dose of 2.5 mg/kg.; assay type: functional, Canis lupus familiaris, Heart
Method in brief: (§3)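 Mongrel dogs were anesthetized with sodium pentobarbital (30 mg/kg iv, then 5 mg/kg per h), the chest opened, and the heart paced at BCL 300 ms. Compound was given iv or intraduodenally. Ventricular conduction time was taken as the interval between electrograms at the proximal and distal sites of the recording electrode array. 2-5 dogs per dose.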

[5] = tested on: Canis familiaris; test: Atrial effective refractory period by the compound in open chest anesthetized dog, after iv administration at a dose of 10.0 mg/kg.; assay type: functional, Canis lupus familiaris, Cardiac atrium; method in brief: as §1
[6] = tested on: Canis familiaris; test: Atrial conduction time by the compound in open chest anesthetized dog, after iv administration at a dose of 10.0 mg/kg.; assay type: functional, Canis lupus familiaris, Cardiac atrium
Method in brief: (§4)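 Mongrel dogs anesthetized with sodium pentobarbital (30 mg/kg iv, then 5 mg/kg per h), chest opened, paced at BCL 300 ms. Atrial conduction time was taken as the interval between electrograms recorded at the proximal and distal sites of the atrial recording electrode array, before and after iv or intraduodenal dosing. Values are changes from control.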

[7] = tested on: Canis familiaris; test: Ventricular conduction time by the compound in open chest anesthetized dog, after iv administration at a dose of 10.0 mg/kg.; assay type: functional, Canis lupus familiaris, Heart; method in brief: as §3
[8] = tested on: Canis familiaris; test: Atrial conduction time by the compound in open chest anesthetized dog, after iv administration at a dose of 2.5 mg/kg.; assay type: functional, Canis lupus familiaris, Cardiac atrium; method in brief: as §4
[9] = tested on: Canis familiaris; test: Atrial effective refractory period by the compound in open chest anesthetized dog, after iv administration at a dose of 2.5 mg/kg.; assay type: functional, Canis lupus familiaris, Cardiac atrium; method in brief: as §1
[10] = organism: Canis familiaris; test: Maximum rate of rise of the upstroke of transmembrane potential, in canine Purkinje Fibers at a concentration of 300 uM at 300 ms (simulating tachycardia); assay type: functional; conditions: Canis lupus familiaris, Purkinje fiber
Method in brief: (§5)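 Isolated canine Purkinje fiber bundles were driven by square-wave pulses 2.0 ms long at 2× threshold and equilibrated ≥1 h to steady state. Each concentration was superfused 45–60 min before recording, and action potentials were sampled at 4–6 sites per fiber in control and after drug, giving Vmax and APD to −60 mV.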

[11] = organism: Canis familiaris; test: Repolarization to reach -60mV, in canine Purkinje Fibers at a concentration of 30 uM at 300 ms (simulating tachycardia); assay type: functional, Canis lupus familiaris, Purkinje fiber
Method in brief: (§6)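 Purkinje fiber bundles were stimulated with square-wave current pulses of 2.0 ms at twice threshold and equilibrated for at least 1 h, or until action potential parameters were steady. Each concentration was superfused for 45-60 min to reach steady state. Action potentials were recorded at four to six sites per fiber, under control and after drug.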

[12] = tested on: Canis familiaris; test: Heart beat by the compound in open chest anesthetized dog, after iv administration at a dose of 10.0 mg/kg.; assay type: functional, Canis lupus familiaris; method in brief: as §2
[13] = organism: Canis familiaris; test: Maximum rate of rise of the upstroke of transmembrane potential, in canine Purkinje Fibers at a concentration of 30 uM at 300 ms (simulating tachycardia); assay type: functional; conditions: Canis lupus familiaris, Purkinje fiber; method in brief: as §5
[14] = tested on: Canis familiaris; test: Mean arterial pressure by the compound in open chest anesthetized dog, after iv administration at a dose of 5.0 mg/kg.; assay type: functional, Canis lupus familiaris, Artery; parameters: unit not given here; method in brief: as §2
[15] = tested on: Canis familiaris; test: Atrial conduction time by the compound in open chest anesthetized dog, after iv administration at a dose of 5.0 mg/kg.; assay type: functional, Canis lupus familiaris, Cardiac atrium; parameters: unit not given here; method in brief: as §4
[16] = tested on: Canis familiaris; test: Ventricular effective refractory period by the compound in open chest anesthetized dog, after iv administration at a dose of 5.0 mg/kg.; assay type: functional, Canis lupus familiaris, Heart; parameters: unit not given here
[17] = organism: Canis familiaris; test: repolarization to reach -60mV, in canine Purkinje Fibers at a concentration of 30 uM at 1000 ms (simulating normal heart rate); assay type: functional, Canis lupus familiaris, Purkinje fiber; method in brief: as §6
[18] = tested on: Canis familiaris; test: Heart beat by the compound in open chest anesthetized dog, after iv administration at a dose of 2.5 mg/kg.; assay type: functional, Canis lupus familiaris; method in brief: as §2
[19] = organism: Canis familiaris; test: Maximum rate of rise of the upstroke of transmembrane potential, in canine Purkinje Fibers at a concentration of 300 uM at 1000 ms (simulating normal heart rate); assay type: functional; conditions: Canis lupus familiaris, Purkinje fiber; method in brief: as §5
[20] = tested on: Canis familiaris; test: Ventricular conduction time by the compound in open chest anesthetized dog, after iv administration at a dose of 5.0 mg/kg.; assay type: functional, Canis lupus familiaris, Heart; parameters: unit not given here; method in brief: as §3
[21] = organism: Canis familiaris; test: repolarization to reach -60mV, in canine Purkinje Fibers at a concentration of 300 uM at 1000 ms (simulating normal heart rate); assay type: functional, Canis lupus familiaris, Purkinje fiber; method in brief: as §6
[22] = organism: Canis familiaris; test: Repolarization to reach -60mV, in canine Purkinje Fibers at a concentration of 300 uM at 300 ms (simulating tachycardia); assay type: functional, Canis lupus familiaris, Purkinje fiber; method in brief: as §6
[23] = tested on: Canis familiaris; test: Mean arterial pressure by the compound in open chest anesthetized dog, after iv administration at a dose of 10.0 mg/kg.; assay type: functional, Canis lupus familiaris, Artery; method in brief: as §2
[24] = tested on: Canis familiaris; test: Heart beat by the compound in open chest anesthetized dog, after iv administration at a dose of 5.0 mg/kg.; assay type: functional, Canis lupus familiaris; parameters: unit not given here; method in brief: as §2
[25] = organism: Canis familiaris; test: Maximum rate of rise of the upstroke of transmembrane potential, in canine Purkinje Fibers at a concentration of 30 uM at 1000 ms (simulating normal heart rate); assay type: functional; conditions: Canis lupus familiaris, Purkinje fiber; method in brief: as §5
[26] = tested on: Canis familiaris; test: Ventricular effective refractory period by the compound in open chest anesthetized dog, after iv administration at a dose of 2.5 mg/kg.; assay type: functional, Canis lupus familiaris, Heart

`CC(C)NCC(O)c1ccc(NS(C)(=O)=O)cc1` (racemic) [SOTALOL] gave a VERP [1] of 30, an AERP [2] of 57 and an MBP [3] of -16. The VCT [4] was -1, the AERP [5] was 68 and the ACT [6] was -4. The VCT [7] was -4, the ACT [8] was -5 and the AERP [9] was 42. The Vmax [10] was -20, the APD [11] was 18% and the HR [12] was -39. It also gave a Vmax [13] of -12, an MBP [14] of -17 and an ACT [15] of -7. For the same molecule, the VERP [16] was 25, the APD [17] was 56% and the HR [18] was -27. The Vmax [19] was -10, the VCT [20] was -1 and the APD [21] was 86%. For the same molecule, the APD [22] was 36%, the MBP [23] was -29 and the HR [24] was -28. It also gave a Vmax [25] of 2 and a VERP [26] of 19.
